The values below come from paper PMC11382152 (The Journal of Organic Chemistry, 2024).

In brackets after ≈: the same amount, converted by molar mass.

Holding throughout (test): MIC assay
What all share (assay type): cell-based

Test [1] relates to Bacillus subtilis ATCC 6051. To be noted: ATCC6051. In short, it runs like this: (§1)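 Test compounds were prepared as trifluoroacetate salts and assayed for MIC against a Gram-positive panel: B. subtilis, S. epidermidis, MSSA and MRSA. E. coli served as the Gram-negative negative-control organism. The natural parent peptide and vancomycin served as positive controls.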
In test [2] the test system is Staphylococcus epidermidis ATCC 14990. To be noted: ATCC14990. In short, it runs like this: as §1
Test [3] concerns Escherichia coli ATCC 10798. To be noted: ATCC10798. In short, it runs like this: as §1

In the case of `CN[C@H](CC(C)C)C(=O)N[C@H]1C(=O)N[C@@H](CC(N)=O)C(=O)N[C@H]2C(=O)N[C@H]3C(=O)N[C@H](C(=O)N[C@H](C(=O)O)c4cc(O)cc(O)c4-c4cc3ccc4O)[C@H](O)c3ccc(c(Cl)c3)Oc3cc2cc(c3O[C@@H]2O[C@H](CO)[C@@H](O)[C@H](O)[C@H]2O[C@H]2C[C@](C)(N)[C@H](O)[C@H](C)O2)Oc2ccc(cc2Cl)[C@H]1O` [vancomycin], the MIC was 0.125 to 0.25 µg/mL (≈ 0.0863 to 0.173 µM) in test [1], 2 µg/mL (≈ 1.38 µM) in test [2] and over 32 µg/mL in test [3].
